This series concerns MS2 coat protein. Kind of series: apparent Kd, MS2 coat protein; higher = weaker binding; RNA-MaP array; FMN 200 µM where present. The method in brief: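 Apparent Kd: the median of filtered binding-curve fits from single clusters. Designs were transcribed on Illumina sequencing-chip clusters by stalled E. coli RNA polymerase and titrated with SNAP-549-labelled MS2 coat protein from 0.7 or 1.5 nM, doubling to 3 µM, in 100 mM Tris-HCl pH 7.5, 80 mM KCl, 4 mM MgCl2, BSA, DTT, yeast tRNA and Tween-20. Each series ran without and then with constant ligand, and green signal was normalised to red-channel RNA signal and control-cluster median Fmax.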

The mark [1] stands for this setting: designed as: OFF switch for flavin mononucleotide, no ligand.
Where [2] appears, read: ligand present: flavin mononucleotide, designed as: OFF switch for flavin mononucleotide.
Setting [3] is: designed as: ON switch for flavin mononucleotide, no ligand.
[4] abbreviates: ligand present: flavin mononucleotide, designed as: ON switch for flavin mononucleotide.

Take “GCUCGUAGACAGAAGGCGACAUGAGGAUCACCCAUGUUGGCUCGGGUAUGACCAAUCCGCAUGAUCGAGGAUAUGUCCGCGGGC”: the “apparent Kd” value is, setting by setting: under setting [1], 287 nM; under setting [2], 16.4 nM.

Regarding “UAGAUGGGAGGAUAUACGUAGUUGCAGGUUCGUGUGGUGCUACAUGAGGAUCACCCAUGUAGAAGGCCCGUCUU”, the “apparent Kd” value stood at 14.7 nM under setting [1] and 40.6 nM under setting [2].

Take “UUCCUACAUGAGGAUCACCCAUGUCAGGAUAUCUCCUCACCGCGAAUGGGCAGUGAAUAGAGAAGGGACAGGAA”: the “apparent Kd” value is, setting by setting: under setting [1], 11.9 nM; under setting [2], 15.9 nM.

As to “UAUUGAUAAUAUCUUCACAUGAGGAUCACCCAUGUCGCUCGACAGGAUAUAUUUUAUUUGUUUAAGUAGAAGGGUCGCAGAUUU”, the “apparent Kd” value under setting [3] was 165 nM and the “apparent Kd” value under setting [4] turned out to be 142 nM.

Take “UGUGUGAGACAGGAUAUGCCGGUUGAAUUGCUGGUAGAAGGGUCUACAUGAGGAUCACCCAUGUGGCCGGUUGG”: the “apparent Kd” value was 18.7 nM under setting [1] and 25.5 nM under setting [2].

Consider “GGACAUGUCGUCUACAUGAGGAUCACCCAUGUCGAUAGACAUGAGGAUAUCGAUAAGAAUUGUAUCGAGAAGGUAUGUAGGUCC”, for which the “apparent Kd” value under setting [3] was determined as 18.7 nM and the “apparent Kd” value under setting [4] turned out to be 24.9 nM.

Take “AUGCCCUGAGGAUAUCUCAUCCCGCACAUGAGGAUCACCCAUGUUCUCCUCCGGGCUCCGAGAGAAGGCAGGCCCA”: the “apparent Kd” value under setting [1] was 55.6 nM and the “apparent Kd” value under setting [2] stood at 87.2 nM.

For “CAGGUAGACUGAGGAUAUACAAUAAACAGCUAGUCUAUCUAGCUGUCUACAUGAGGAUCACCCAUGUAGAAGGCAGUCUGCCUG”, the “apparent Kd” value came out at 17 nM under setting [1] and 17.4 nM under setting [2].

Regarding “UAUAUAUAGUAAGGAUAUGUAUAUAUUUUGUAAACAGAAGGUACUGACAUGAGGAUCACCCAUGUUUUAGUGUGGGCAUGUAGA”, the “apparent Kd” value worked out at 80.8 nM under setting [1] and 130 nM under setting [2].

Turning to “UUUUAACAUGAGGAUCACCCAUGUGAGGAUAUCGAAAUUUAUAUUUAUAUUAAUAAUUCGAGAAGGCACAUUUU”, the “apparent Kd” value under setting [1] is 172 nM and the “apparent Kd” value under setting [2] came to 165 nM.

Regarding “GUCAGCUCGUGAGGAUAUAGAACACUGCUUCGGCAGUGUAUUAAGAUCACAUGAGGAUCACCCAUGUAGAAGGCACGAGCUGAU”, the “apparent Kd” value is, setting by setting: under setting [1], 5.12 nM; under setting [2], 9.33 nM.

In the case of “UUUGCAUUCCGAGGAUAUUCAUUUAAUGUCUUCACAUGAGGAUCACCCAUGUGGCGCUUGCGCCGGGAGAAGGCGGUUUGCUUU”, the “apparent Kd” value is, setting by setting: under setting [3], 28.6 nM; under setting [4], 29.3 nM.

With “AGAAAACAUGAGGAUCACCCAUGUCAGGAUAUCCUGCGGCGAUACAAGCCACGUUGUCGGAGAAGGGACAGGGA”, the “apparent Kd” value runs as follows: under setting [1], 58 nM; under setting [2], 89.7 nM.

Regarding “CUAUUCCGAGGAUAUACAUGAGGAUCACCCAUGUCGGGCCUCCGCGUUUCGCGCCUCAGUAGAAGGCGGGUUUC”, the “apparent Kd” value came out at 20.4 nM under setting [1] and 25.9 nM under setting [2].

Consider “AUUCCUAGUGUUAGGAUAUGCGACGGGUGACCGUUGCAGAAGGAACAUGAGGAUCACCCAUGUUUAAUAAAAUC”, for which the “apparent Kd” value was determined as 15.6 nM under setting [1] and 80.7 nM under setting [2].

Take “AGGUGACAUGAGGAUCACCCAUGUCAGGAUAUAUACACCGCCGGCGUGAAGCCGGCGGAUAGAAGGGACAAAAU”: the “apparent Kd” value was 17.1 nM under setting [1] and 21.3 nM under setting [2].

In the case of “UAACAGCAAGGAUAUACGGGCUGUGCUUUUCAUUUCUUACAACAUGAGGAUCACCCAUGUAGAAGGUGCAACAU”, the “apparent Kd” value under setting [1] amounted to 32.5 nM and the “apparent Kd” value under setting [2] amounted to 76.9 nM.

“AUGAAAGUAACGCAGGAUAUCCAGGAUACAACAUGAGGAUCACCCAUGUACAUACGAACGUAUAAGGAGAAGGGUGGAUGAUCUUC”: the “apparent Kd” value is 173 nM under setting [3] and 342 nM under setting [4].

Take “ACGAGCAAGAUUAUUAUGAAUAAACAUGAGGAUCACCCAUGUAAGGAUAUGCAGUGGAAUACACUGCAGAAGGUACAUAGCUCG”: the “apparent Kd” value under setting [1] is 11.3 nM and the “apparent Kd” value under setting [2] is 44.2 nM.

As to “GUCAGCUCGUGAGGAUAUACAACACGGCUUCGGCAGUGUAUUAAGAUCACAUGAGGAUCACCCAUGUAGAAGGCACGAGCUGAU”, the “apparent Kd” value is, setting by setting: under setting [1], 13.9 nM; under setting [2], 200 nM.

On to “ACACAACAUGAGGAUCACCCAUGUUUUCGAUUCACAGGAUAUGGGACAUCCGGAGGGUGACCAGAAGGGUGACUCG”, for which the “apparent Kd” value by setting is: under setting [3], 29.9 nM; under setting [4], 18.8 nM.

Turning to “GGUACUCAGAGAGUACCAAUACGAACAUGAGGAUCACCCAUGUAGGAUAUGCUACUCAAAGAGUAGCAGAAGGACAUGUGCCUA”, the “apparent Kd” value worked out at 14.9 nM under setting [1] and 101 nM under setting [2].

“AUUAUUGACGAAGGAUAUGGAUACAUGAGGAUCACCCAUGUAUAAUUUGUGAUCAUAUAUAUGAUCCAGAAGGUCGUUGUUUAU”: the “apparent Kd” value worked out at 41 nM under setting [1] and 63.8 nM under setting [2].

With “CAUCAGUCUGUGAGGAUAUUGGUCGAGUGACUUAUUAAGAAGGCACAUGAGGAUCACCCAUGUGGGAAGUCAGG”, the “apparent Kd” value under setting [1] is 24.3 nM and the “apparent Kd” value under setting [2] worked out at 26.6 nM.

Turning to “AGUACCAUGUAGAAGGGAUAUCUGAUUCAGAUAUCAGGAUAUACAUGAGGAUCACCCAUGUAAAUGUACUGCACGAGAGUGCAA”, the “apparent Kd” value stood at 14.7 nM under setting [1] and 50.2 nM under setting [2].

With “AAUAUAAAAGAGCUGGAUAAACUCACAUGAGGAUCACCCAUGUAGGAUAUCAGCACGAUAAGUGCUGAGAAGGACAACCAGCUC”, the “apparent Kd” value by setting is: under setting [1], 14.8 nM; under setting [2], 15.3 nM.

As to “UGUUGUAUUACAGGAUAUCUAUUGGUUUUAUUUAGAGAAGGGUAUUCACAUGAGGAUCACCCAUGUAUAUACGAGGAAGUUGUG”, the “apparent Kd” value is 60.5 nM under setting [3] and 66.9 nM under setting [4].

Consider “GAGUGGAGGAAAGGAUAUACAAUGAUAAUCACAGUAGAAGGUUCUAACAUGAGGAUCACCCAUGUAGGACUAUACCAGAGAGGG”, for which the “apparent Kd” value is 13.1 nM under setting [3] and 12.5 nM under setting [4].

As for “AGGUGACAUGAGGAUCACCCAUGUGAGGAUAUCUGGAUACUCUUUAUUUUAGAUAUCCAGAGAAGGCACACCCU”, the “apparent Kd” value by setting is: under setting [1], 263 nM; under setting [2], 502 nM.

In the case of “CUAUGCGGAAUAGGAUAUUCAUUCAUGAGGAUAGAAGAAGGGUUACAUGAGGAUCACCCAUGUAUACACAUGAGGAUCCCUUAC”, the “apparent Kd” value was 162 nM under setting [1] and 181 nM under setting [2].

Turning to “GGUUCUCAAAGAGAACCAUAACGAACAUGAGGAUCACCCAUGUAGGAUAUGCUACUCAAAGAGUAGCAGAAGGACAUGUGCCUU”, the “apparent Kd” value under setting [1] came to 30.6 nM and the “apparent Kd” value under setting [2] is 265 nM.

As for “UGGUACAUGAGGAUCACCCAUGUAAGAGCCCUCAUGCGAUGUAGAAGGAUAAUGGGAGUACUGCUAUAGGAUAUACAUGAGUUU”, the “apparent Kd” value runs as follows: under setting [1], 145 nM; under setting [2], 147 nM.

As for “GCCCGGCCCGGGCCCACGGCAUCACAGGAUAUGCCGAUCACAUGAGGAUCACCCAUGUCAACUCCGCAGAAGGGUGAUAUCGUG”, the “apparent Kd” value was 322 nM under setting [3] and 33.2 nM under setting [4].

Regarding “UGAUCGAAAGAUCAUAGAUUCUGCUAGGAUAUGCAGAAGUUGCGAUUUACAUGAGGAUCACCCAUGUAGAAGGAGUAGAGUCUA”, the “apparent Kd” value came to 7.16 nM under setting [1] and 7.16 nM under setting [2].

For the sequence “CGGCGCUGUCGAGAGGAUAUGCGGUGAUGGACAUGAGGAUCACCCAUGUUAGCGAUAGCAUUACGGUAGAAGGCUCUACAGCUGC”, the “apparent Kd” value was determined as 34.7 nM under setting [3] and 16.3 nM under setting [4].

On to “UGGCUACAUGAGGAUCACCCAUGUCAGGAUAUGCCGUUGGAUUGACAUCGUCGUACGGGUAGAAGGGACUGCGU”, for which the “apparent Kd” value runs as follows: under setting [1], 59.8 nM; under setting [2], 58.3 nM.

As for “UACAUGUGAGGAUAUGUACGAGACCCUGACGGGCCUCGCAGGCAGAAGGCACAUGAGGAUCACCCAUGUGACCG”, the “apparent Kd” value runs as follows: under setting [1], 27.2 nM; under setting [2], 99.1 nM.

As to “UUCAACGAUGAAGGAUAUCUAUAAACAUGAGGACAUGAGGAUCACCCAUGUUGAUCACCCAUGUAGGAGAAGGUCAACAUGAGG”, the “apparent Kd” value was found to be 220 nM under setting [3] and 68.2 nM under setting [4].

Take “AACCUAUUACAGAAGGCCAGCUACAUGAGGAUCACCCAUGUCGAGUCAUGGAGGAUAUGUAGUAAUUUACUCGCAGAUGAGUGC”: the “apparent Kd” value is, setting by setting: under setting [3], 24.4 nM; under setting [4], 4.9 nM.

In the case of “GUUGGGUGUCAUGUCGCACAUGAGGAUCACCCAUGUAAGAGGUAGGAUAUCCACGAGUAACAAGAGGAGAAGGGCCGUCAGCGU”, the “apparent Kd” value reads like this: under setting [1], 25.8 nM; under setting [2], 32.2 nM.

For the sequence “GUACAUGAGGAUCACCCAUGUAAAUGGGUAAAUAUAGAACGUAGAAGGAUGUAUUUACACAUGACAUAGGAUAUACUAUAUAGU”, the “apparent Kd” value came to 93.8 nM under setting [1] and 73.9 nM under setting [2].

Regarding “AGCUACGUUUCGUAGCAGUGUCAUCGAGAAGGCCCUGACAUGAGGAUCACCCAUGUUGUUACAUGGGAGGAUAUCGAUGAUACU”, the “apparent Kd” value is, setting by setting: under setting [3], 13.4 nM; under setting [4], 5.59 nM.

Consider “CUCCAGCAAGGAUAUACAUGAGGAUCACCCAUGUAAAGACAAGAGUUGGGAGACGCAUGUAGAAGGUGCACAUC”, for which the “apparent Kd” value came out at 38.2 nM under setting [1] and 69 nM under setting [2].

As for “AACCUAUUACAGAAGGCCAGCUACAUGAGGAUCACCCAUGUCGAGUCAUGGAGGAUAUGUAGUAAUUCACUCGCAGAUGAGUAC”, the “apparent Kd” value runs as follows: under setting [3], 29.8 nM; under setting [4], 5.33 nM.

In the case of “AUCCGACAUGUAGGAUAUGCGUGGCGAAGCUAUGCAGAAGGACAUGAGGAUCACCCAUGUUUUACCGUCUGCGUACAGACGGUG”, the “apparent Kd” value by setting is: under setting [1], 286 nM; under setting [2], 240 nM.

Turning to “GCGUACAUAUCAGGAUAUCAUUGUAUUGUUUAACUCAGUGUAUACAUGAGGAUCACCCAUGUUCUUGAGAAGGGAUUACUACGC”, the “apparent Kd” value runs as follows: under setting [1], 14.1 nM; under setting [2], 15.4 nM.

Turning to “GUCAUCUCGUGAGGAUAUACAACACUGCUUCGGCAGUGUAUUAAGAUCACAUGAGGAUCACCCAUGUAGAAGGCACGAGCUGAU”, the “apparent Kd” value by setting is: under setting [1], 15 nM; under setting [2], 214 nM.

For the sequence “UGGUACUACGGAGGAUAUCAUGUAAAUACAUGAGGAUCACCCAUGUCGUACGAGAGUACGGAGAUUGAGAAGGCCGUAGUACCU”, the “apparent Kd” value is, setting by setting: under setting [3], 25.6 nM; under setting [4], 15.6 nM.
